Laboratory results: ChEMBL document CHEMBL3132844, “Acyl protein thioesterase inhibitors as probes of dynamic S-palmitoylation” (Medchemcomm, 2014)

Key:
[1] = target: T1, Acyl-protein thioesterase 2 (Homo sapiens, UniProt O95372); assay: Inhibition of APT2 (unknown origin) by FluPol-ABPP assay
Summary of the method: (§1)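 Fluorescence polarization competitive ABPP (FluoPol-ABPP) in high-throughput format. Recombinant human APT enzyme was preincubated with candidate inhibitor at 10 µM. FP-TAMRA was then added for a short, time-dependent reaction under non-equilibrium conditions. Read-out was the polarization signal of probe labeling of the active site.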

[2] = target: T2, Acyl-protein thioesterase 1 (Homo sapiens, UniProt O75608); assay: Inhibition of APT1 (unknown origin) by FluPol-ABPP assay; summary of the method: as §1
[3] = target: T1, Acyl-protein thioesterase 2; assay: Inhibition of human APT2
Summary of the method: (§2)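 Potency and selectivity were measured by gel-based competitive ABPP. The enzyme source was preincubated with inhibitor, then labeled with a fluorophosphonate activity-based probe. Residual active-site labeling was visualized in-gel.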

[4] = target: T2, Acyl-protein thioesterase 1; assay: Inhibition of human APT1; summary of the method: as §2
[5] = target: T3, sn-1-specific diacylglycerol lipase ABHD11 (Homo sapiens, UniProt Q8NFV4); assay: Inhibition of ABHD11 (unknown origin); summary of the method: as §2
T3 sequence (Q8NFV4 whole entry): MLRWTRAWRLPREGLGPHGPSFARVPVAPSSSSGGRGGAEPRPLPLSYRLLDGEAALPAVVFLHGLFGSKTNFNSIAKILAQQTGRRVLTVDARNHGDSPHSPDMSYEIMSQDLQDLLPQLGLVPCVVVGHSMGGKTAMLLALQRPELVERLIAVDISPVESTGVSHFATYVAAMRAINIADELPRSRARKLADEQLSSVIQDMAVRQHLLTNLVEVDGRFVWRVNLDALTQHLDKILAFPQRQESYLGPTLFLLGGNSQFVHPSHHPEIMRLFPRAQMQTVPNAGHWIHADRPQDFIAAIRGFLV

[6] = target: T1, Acyl-protein thioesterase 2; assay: Inhibition of APT2 (unknown origin)
[7] = target: T1, Acyl-protein thioesterase 2; assay: Inhibition of APT2 (unknown origin) by enzyme kinetic assay
[8] = Inhibition of Toxoplasma gondii ASH1
Summary of the method: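 The Toxoplasma gondii APT homologue TgASH1 was assayed by competitive ABPP. The inhibitor was preincubated, followed by activity-based probe labeling. Loss of probe labeling of TgASH1 was scored across inhibitor concentrations.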

[9] = target: T2, Acyl-protein thioesterase 1; assay: Inhibition of APT1 (unknown origin)

T1 sequence (O95372 whole entry): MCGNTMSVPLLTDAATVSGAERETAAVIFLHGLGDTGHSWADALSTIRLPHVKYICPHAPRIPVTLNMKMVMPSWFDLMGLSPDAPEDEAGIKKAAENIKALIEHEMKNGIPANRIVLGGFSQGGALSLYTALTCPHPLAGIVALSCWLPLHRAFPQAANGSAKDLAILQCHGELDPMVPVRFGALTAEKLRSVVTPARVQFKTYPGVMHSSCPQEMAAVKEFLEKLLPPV
T2 sequence (O75608 whole entry): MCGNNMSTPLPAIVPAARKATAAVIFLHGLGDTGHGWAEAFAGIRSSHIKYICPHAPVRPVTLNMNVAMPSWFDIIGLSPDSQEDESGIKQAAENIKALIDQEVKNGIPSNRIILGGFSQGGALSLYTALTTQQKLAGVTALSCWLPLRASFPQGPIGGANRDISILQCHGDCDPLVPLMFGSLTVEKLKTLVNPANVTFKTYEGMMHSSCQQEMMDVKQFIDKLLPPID

SMILES	IC50 [3] [nM]	IC50 [4] [nM]	IC50 [5] [nM]	also measured
COc1ccc(N2CCN(C(=O)c3cc4c(s3)-c3ccccc3S(=O)(=O)C4)CC2)cc1				Ki [1]: 230 nM; Ki [2]: > 10000 nM
CCCCCCCCCC[C@@H]1C(=O)O[C@H]1CCCCS(=O)(=O)CCCN(C)C				IC50 [6]: 19.6 nM
CN(C)CCOB(c1ccccc1)c1ccc(COCc2ccc(B(OCCN(C)C)c3ccccc3)cc2)cc1				Ki [7]: 730 nM
CCCOc1oc(=O)c2cc(N)ccc2c1Cl				IC50 [8]: 1320 nM
O=C(CN1CCN(C(=O)c2ccco2)CC1)Nc1cc(C(F)(F)F)ccc1Cl				Ki [1]: > 10000 nM
CCCCCCCCCC[C@@H]1C(=O)O[C@H]1CCc1ccc(OC)c(OC)c1 [PALMOSTATIN B]				IC50 [9]: 5.4 nM; IC50 [6]: 37.7 nM; Ki [6]: 34 nM

Now from value to compound, other results behind:

IC50 [3] [nM]	IC50 [4] [nM]	IC50 [5] [nM]	SMILES	also measured
> 10000	> 10000	< 30	CCC1CCCCN1C(=O)n1ncc(C(O)(c2ccccc2)c2ccccc2)n1 (stereo not drawn)	
30	17	< 30	CC(C)(C)C1CCN(C(=O)n2ncc(C(O)(c3ccccc3)c3ccccc3)n2)CC1	
200	< 30	< 30	O=C(N1CCCCC1)n1ncc(C(O)(c2ccccc2)c2ccccc2)n1	
